Measured values: ChEMBL document CHEMBL4689842, “EUbOPEN Chemogenomics Library wave 1” (2021)

Tested on: U2OS
Experiment: Multiplex assay against U2OS
Type: toxicity, cell-based
Conditions: human
In short: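 At seeding, live cells were stained with Hoechst33342, BioTracker Green Microtubule Cytoskeleton Dye, MitoTracker Red and Annexin V Alexa Fluor 680. After compound addition they were imaged on a CQ1 microscope at 37°C and 5% CO2, and CellPathfinder machine-learning gating sorted them into Hoechst high-intensity objects or normal cells, with normal cells further split into healthy, pyknosed or fragmented nuclei and pyknosed cells into mitotic or apoptotic. Tubulin, mitochondrial-mass and membrane-permeability phenotypes are given as per cents of cells with healthy nuclei.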

[1] = 12 h, 1 µM, compound concentration 1 uM, replicate 1
[2] = 12 h, 1 µM, compound concentration 1 uM, replicate 2
[3] = 12 h, 10 µM, compound concentration 10 uM, replicate 1
[4] = 12 h, 10 µM, compound concentration 10 uM, replicate 2
[5] = 24 h, 1 µM, compound concentration 1 uM, replicate 1
[6] = 24 h, 1 µM, compound concentration 1 uM, replicate 2
[7] = 24 h, 10 µM, compound concentration 10 uM, replicate 1
[8] = 24 h, 10 µM, compound concentration 10 uM, replicate 2
[9] = 48 h, 1 µM, compound concentration 1 uM, replicate 1
[10] = 48 h, 1 µM, compound concentration 1 uM, replicate 2
[11] = 48 h, 10 µM, compound concentration 10 uM, replicate 1
[12] = 48 h, 10 µM, compound concentration 10 uM, replicate 2

## CN1CCC(=C2c3ccccc3CC(=O)c3sccc32)CC1.O=C(O)/C=C/C(=O)O [KETOTIFEN FUMARATE]
[1]
  Population Apoptotic (%): 63%
  Population Fragmented Nuclei (%): 10%
  Population Healthy Nuclei (%): 75%
  Population Hoechst High Intensity Objects (%): 5%
  Population Membrane Permeable-Phenotype (%): 15%
  Population Mitochondria Different-Phenotype (%): 19%
  Population Mitotic Cells (%): 36%
  Population Normal (%): 94%
  Population Pyknosed Nuclei (%): 13%
  Population Tubulin-Different-Phenotype (%): 19%
  Total Cell Count: 178
[2]
  Population Apoptotic (%): 75%
  Population Fragmented Nuclei (%): 6%
  Population Healthy Nuclei (%): 87%
  Population Membrane Permeable-Phenotype (%): 10%
  Population Mitochondria Different-Phenotype (%): 12%
  Population Mitotic Cells (%): 25%
  Population Pyknosed Nuclei (%): 6%
  Population Tubulin-Different-Phenotype (%): 9%
  Total Cell Count: 56
[3]
  Population Apoptotic (%): 52%
  Population Fragmented Nuclei (%): 15%
  Population Healthy Nuclei (%): 62%
  Population Hoechst High Intensity Objects (%): 5%
  Population Membrane Permeable-Phenotype (%): 15%
  Population Mitochondria Different-Phenotype (%): 90%
  Population Mitotic Cells (%): 48%
  Population Normal (%): 94%
  Population Pyknosed Nuclei (%): 21%
  Population Tubulin-Different-Phenotype (%): 97%
  Total Cell Count: 167
[4]
  Population Apoptotic (%): 33%
  Population Fragmented Nuclei (%): 2%
  Population Healthy Nuclei (%): 75%
  Population Hoechst High Intensity Objects (%): 1%
  Population Mitotic Cells (%): 66%
  Population Normal (%): 98%
  Population Pyknosed Nuclei (%): 22%
  Population Tubulin-Different-Phenotype (%): 95%
  Total Cell Count: 67
[5]
  Population Apoptotic (%): 48%
  Population Healthy Nuclei (%): 77%
  Population Hoechst High Intensity Objects (%): 5%
  Population Membrane Permeable-Phenotype (%): 8%
  Population Mitochondria Different-Phenotype (%): 16%
  Population Mitotic Cells (%): 52%
  Population Normal (%): 94%
  Population Pyknosed Nuclei (%): 14%
  Population Tubulin-Different-Phenotype (%): 11%
  Total Cell Count: 180
[6]
  Population Apoptotic (%): 100%
  Population Fragmented Nuclei (%): 8%
  Population Healthy Nuclei (%): 86%
  Population Hoechst High Intensity Objects (%): 7%
  Population Membrane Permeable-Phenotype (%): 9%
  Population Mitochondria Different-Phenotype (%): 10%
  Population Mitotic Cells (%): 0%
  Population Normal (%): 92%
  Population Pyknosed Nuclei (%): 5%
  Population Tubulin-Different-Phenotype (%): 4%
  Total Cell Count: 64
[7]
  Population Apoptotic (%): 62%
  Population Fragmented Nuclei (%): 14%
  Population Healthy Nuclei (%): 59%
  Population Hoechst High Intensity Objects (%): 6%
  Population Membrane Permeable-Phenotype (%): 5%
  Population Mitochondria Different-Phenotype (%): 96%
  Population Mitotic Cells (%): 37%
  Population Normal (%): 93%
  Population Pyknosed Nuclei (%): 25%
  Population Tubulin-Different-Phenotype (%): 85%
  Total Cell Count: 186
[8]
  Population Apoptotic (%): 59%
  Population Fragmented Nuclei (%): 6%
  Population Healthy Nuclei (%): 66%
  Population Hoechst High Intensity Objects (%): 2%
  Population Membrane Permeable-Phenotype (%): 22%
  Population Mitochondria Different-Phenotype (%): 98%
  Population Mitotic Cells (%): 40%
  Population Normal (%): 97%
  Population Pyknosed Nuclei (%): 27%
  Population Tubulin-Different-Phenotype (%): 88%
  Total Cell Count: 80
[9]
  Population Apoptotic (%): 40%
  Population Fragmented Nuclei (%): 4%
  Population Healthy Nuclei (%): 86%
  Population Hoechst High Intensity Objects (%): 4%
  Population Membrane Permeable-Phenotype (%): 5%
  Population Mitochondria Different-Phenotype (%): 13%
  Population Mitotic Cells (%): 59%
  Population Normal (%): 95%
  Population Pyknosed Nuclei (%): 8%
  Population Tubulin-Different-Phenotype (%): 11%
  Total Cell Count: 182
[10]
  Population Apoptotic (%): 28%
  Population Fragmented Nuclei (%): 8%
  Population Healthy Nuclei (%): 80%
  Population Hoechst High Intensity Objects (%): 2%
  Population Membrane Permeable-Phenotype (%): 4%
  Population Mitochondria Different-Phenotype (%): 9%
  Population Mitotic Cells (%): 71%
  Population Normal (%): 97%
  Population Pyknosed Nuclei (%): 11%
  Population Tubulin-Different-Phenotype (%): 7%
  Total Cell Count: 63
[11]
  Population Apoptotic (%): 66%
  Population Fragmented Nuclei (%): 12%
  Population Healthy Nuclei (%): 60%
  Population Membrane Permeable-Phenotype (%): 9%
  Population Mitochondria Different-Phenotype (%): 70%
  Population Mitotic Cells (%): 33%
  Population Pyknosed Nuclei (%): 27%
  Population Tubulin-Different-Phenotype (%): 72%
  Total Cell Count: 263
[12]
  Population Apoptotic (%): 57%
  Population Fragmented Nuclei (%): 7%
  Population Healthy Nuclei (%): 63%
  Population Hoechst High Intensity Objects (%): 7%
  Population Membrane Permeable-Phenotype (%): 16%
  Population Mitochondria Different-Phenotype (%): 75%
  Population Mitotic Cells (%): 42%
  Population Normal (%): 92%
  Population Pyknosed Nuclei (%): 29%
  Population Tubulin-Different-Phenotype (%): 78%
  Total Cell Count: 130

## CN(C)C(=O)C(CCN1CCC(O)(c2ccc(Cl)cc2)CC1)(c1ccccc1)c1ccccc1.Cl [LOPERAMIDE HYDROCHLORIDE]
[1]
  Population Apoptotic (%): 37%
  Population Fragmented Nuclei (%): 11%
  Population Healthy Nuclei (%): 69%
  Population Hoechst High Intensity Objects (%): 4%
  Population Membrane Permeable-Phenotype (%): 5%
  Population Mitochondria Different-Phenotype (%): 82%
  Population Mitotic Cells (%): 62%
  Population Normal (%): 95%
  Population Pyknosed Nuclei (%): 19%
  Population Tubulin-Different-Phenotype (%): 87%
  Total Cell Count: 181
[2]
  Population Apoptotic (%): 25%
  Population Fragmented Nuclei (%): 5%
  Population Healthy Nuclei (%): 88%
  Population Hoechst High Intensity Objects (%): 7%
  Population Membrane Permeable-Phenotype (%): 11%
  Population Mitochondria Different-Phenotype (%): 90%
  Population Mitotic Cells (%): 75%
  Population Normal (%): 92%
  Population Pyknosed Nuclei (%): 6%
  Population Tubulin-Different-Phenotype (%): 65%
  Total Cell Count: 55
[3]
  Population Apoptotic (%): 66%
  Population Fragmented Nuclei (%): 16%
  Population Healthy Nuclei (%): 42%
  Population Hoechst High Intensity Objects (%): 5%
  Population Membrane Permeable-Phenotype (%): 77%
  Population Mitotic Cells (%): 33%
  Population Normal (%): 95%
  Population Pyknosed Nuclei (%): 40%
  Total Cell Count: 129
[4]
  Population Apoptotic (%): 82%
  Population Fragmented Nuclei (%): 8%
  Population Healthy Nuclei (%): 48%
  Population Hoechst High Intensity Objects (%): 6%
  Population Membrane Permeable-Phenotype (%): 94%
  Population Mitochondria Different-Phenotype (%): 100%
  Population Mitotic Cells (%): 17%
  Population Normal (%): 93%
  Population Pyknosed Nuclei (%): 43%
  Population Tubulin-Different-Phenotype (%): 100%
  Total Cell Count: 64
[5]
  Population Apoptotic (%): 60%
  Population Fragmented Nuclei (%): 10%
  Population Healthy Nuclei (%): 74%
  Population Hoechst High Intensity Objects (%): 5%
  Population Membrane Permeable-Phenotype (%): 6%
  Population Mitochondria Different-Phenotype (%): 84%
  Population Mitotic Cells (%): 40%
  Population Normal (%): 94%
  Population Pyknosed Nuclei (%): 14%
  Population Tubulin-Different-Phenotype (%): 75%
  Total Cell Count: 222
[6]
  Population Apoptotic (%): 53%
  Population Fragmented Nuclei (%): 5%
  Population Healthy Nuclei (%): 71%
  Population Hoechst High Intensity Objects (%): 4%
  Population Membrane Permeable-Phenotype (%): 16%
  Population Mitochondria Different-Phenotype (%): 89%
  Population Mitotic Cells (%): 46%
  Population Normal (%): 95%
  Population Pyknosed Nuclei (%): 22%
  Population Tubulin-Different-Phenotype (%): 62%
  Total Cell Count: 68
[7]
  Population Apoptotic (%): 92%
  Population Fragmented Nuclei (%): 23%
  Population Healthy Nuclei (%): 18%
  Population Hoechst High Intensity Objects (%): 4%
  Population Membrane Permeable-Phenotype (%): 92%
  Population Mitochondria Different-Phenotype (%): 100%
  Population Mitotic Cells (%): 7%
  Population Normal (%): 95%
  Population Pyknosed Nuclei (%): 57%
  Population Tubulin-Different-Phenotype (%): 100%
  Total Cell Count: 146
[8]
  Population Apoptotic (%): 98%
  Population Fragmented Nuclei (%): 10%
  Population Healthy Nuclei (%): 26%
  Population Hoechst High Intensity Objects (%): 10%
  Population Membrane Permeable-Phenotype (%): 86%
  Population Mitochondria Different-Phenotype (%): 95%
  Population Mitotic Cells (%): 1%
  Population Normal (%): 89%
  Population Pyknosed Nuclei (%): 62%
  Population Tubulin-Different-Phenotype (%): 95%
  Total Cell Count: 70
[9]
  Population Apoptotic (%): 60%
  Population Fragmented Nuclei (%): 6%
  Population Healthy Nuclei (%): 78%
  Population Hoechst High Intensity Objects (%): 6%
  Population Mitochondria Different-Phenotype (%): 72%
  Population Mitotic Cells (%): 40%
  Population Normal (%): 93%
  Population Pyknosed Nuclei (%): 15%
  Population Tubulin-Different-Phenotype (%): 59%
  Total Cell Count: 345
[10]
  Population Apoptotic (%): 61%
  Population Fragmented Nuclei (%): 7%
  Population Healthy Nuclei (%): 68%
  Population Hoechst High Intensity Objects (%): 3%
  Population Membrane Permeable-Phenotype (%): 8%
  Population Mitochondria Different-Phenotype (%): 65%
  Population Mitotic Cells (%): 38%
  Population Normal (%): 96%
  Population Pyknosed Nuclei (%): 23%
  Population Tubulin-Different-Phenotype (%): 47%
  Total Cell Count: 118
[11]
  Population Apoptotic (%): 98%
  Population Fragmented Nuclei (%): 33%
  Population Healthy Nuclei (%): 5%
  Population Hoechst High Intensity Objects (%): 9%
  Population Membrane Permeable-Phenotype (%): 100%
  Population Mitochondria Different-Phenotype (%): 100%
  Population Mitotic Cells (%): 1%
  Population Normal (%): 90%
  Population Pyknosed Nuclei (%): 61%
  Population Tubulin-Different-Phenotype (%): 100%
  Total Cell Count: 177
[12]
  Population Apoptotic (%): 100%
  Population Fragmented Nuclei (%): 21%
  Population Healthy Nuclei (%): 30%
  Population Hoechst High Intensity Objects (%): 21%
  Population Membrane Permeable-Phenotype (%): 95%
  Population Mitotic Cells (%): 0%
  Population Normal (%): 78%
  Population Pyknosed Nuclei (%): 48%
  Total Cell Count: 92
